Experimental data from ChEMBL document CHEMBL5058577, “EUbOPEN Chemogenomics Library 2 (Multiplex)” (2022).

System: Fibroblast
Experiment: Multiplex assay against human fibroblast
Format: toxicity, cell-based
Method in brief: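 With compound added, live cells were imaged on a CQ1 microscope at 37°C and 5% CO2; staining with Hoechst33342, BioTracker Green Microtubule Cytoskeleton Dye, MitoTracker Red and Annexin V Alexa Fluor 680 had been done at seeding. The CellPathfinder machine-learning gating scheme split cells into Hoechst high-intensity objects or normal cells, normal cells into healthy, pyknosed or fragmented nuclei, and pyknosed cells into mitotic or apoptotic. The tubulin, mitochondrial-mass and membrane-permeability phenotypes are per cents of healthy-nucleus cells.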

[1] = 12 h, 1 µM, compound concentration 1 uM, replicate 1
[2] = 12 h, 1 µM, compound concentration 1 uM, replicate 2
[3] = 12 h, 10 µM, compound concentration 10 uM, replicate 1
[4] = 12 h, 10 µM, compound concentration 10 uM, replicate 2
[5] = 24 h, 1 µM, compound concentration 1 uM, replicate 1
[6] = 24 h, 1 µM, compound concentration 1 uM, replicate 2
[7] = 24 h, 10 µM, compound concentration 10 uM, replicate 1
[8] = 24 h, 10 µM, compound concentration 10 uM, replicate 2
[9] = 48 h, 1 µM, compound concentration 1 uM, replicate 1
[10] = 48 h, 1 µM, compound concentration 1 uM, replicate 2
[11] = 48 h, 10 µM, compound concentration 10 uM, replicate 1
[12] = 48 h, 10 µM, compound concentration 10 uM, replicate 2

CC(F)(F)CN1CCOc2c(nn(-c3ccccc3Cl)c2-c2ccc(Cl)cc2)C1=O
Population Apoptotic (%) [1]: 42%
Population Healthy Nuclei (%) [1]: 66%
Population Hoechst High Intensity Objects (%) [1]: 0%
Population Mitochondria Different-Phenotype (%) [1]: 4%
Population Mitotic Cells (%) [1]: 57%
Population Normal (%) [1]: 99%
Population Pyknosed Nuclei (%) [1]: 15%
Total Cell Count [1]: 125
Population Apoptotic (%) [2]: 31%
Population Healthy Nuclei (%) [2]: 48%
Population Mitochondria Different-Phenotype (%) [2]: 10%
Population Mitotic Cells (%) [2]: 68%
Population Normal (%) [2]: 93%
Population Pyknosed Nuclei (%) [2]: 25%
Population Tubulin-Different-Phenotype (%) [2]: 61%
Total Cell Count [2]: 122
Population Apoptotic (%) [3]: 47%
Population Healthy Nuclei (%) [3]: 66%
Population Hoechst High Intensity Objects (%) [3]: 1%
Population Mitochondria Different-Phenotype (%) [3]: 19%
Population Mitotic Cells (%) [3]: 52%
Population Normal (%) [3]: 98%
Population Pyknosed Nuclei (%) [3]: 17%
Population Tubulin-Different-Phenotype (%) [3]: 49%
Total Cell Count [3]: 109
Population Apoptotic (%) [4]: 30%
Population Healthy Nuclei (%) [4]: 53%
Population Hoechst High Intensity Objects (%) [4]: 5%
Population Mitochondria Different-Phenotype (%) [4]: 8%
Population Mitotic Cells (%) [4]: 70%
Population Normal (%) [4]: 94%
Population Pyknosed Nuclei (%) [4]: 15%
Population Tubulin-Different-Phenotype (%) [4]: 57%
Total Cell Count [4]: 134
Population Apoptotic (%) [5]: 61%
Population Healthy Nuclei (%) [5]: 65%
Population Hoechst High Intensity Objects (%) [5]: 1%
Population Mitochondria Different-Phenotype (%) [5]: 2%
Population Mitotic Cells (%) [5]: 38%
Population Normal (%) [5]: 98%
Population Pyknosed Nuclei (%) [5]: 15%
Total Cell Count [5]: 119
Population Apoptotic (%) [6]: 64%
Population Healthy Nuclei (%) [6]: 52%
Population Hoechst High Intensity Objects (%) [6]: 4%
Population Mitochondria Different-Phenotype (%) [6]: 10%
Population Mitotic Cells (%) [6]: 36%
Population Normal (%) [6]: 95%
Population Pyknosed Nuclei (%) [6]: 20%
Population Tubulin-Different-Phenotype (%) [6]: 75%
Total Cell Count [6]: 129
Population Apoptotic (%) [7]: 33%
Population Healthy Nuclei (%) [7]: 65%
Population Hoechst High Intensity Objects (%) [7]: 0%
Population Mitochondria Different-Phenotype (%) [7]: 26%
Population Mitotic Cells (%) [7]: 66%
Population Normal (%) [7]: 99%
Population Pyknosed Nuclei (%) [7]: 10%
Population Tubulin-Different-Phenotype (%) [7]: 58%
Total Cell Count [7]: 111
Population Apoptotic (%) [8]: 35%
Population Healthy Nuclei (%) [8]: 54%
Population Hoechst High Intensity Objects (%) [8]: 1%
Population Mitochondria Different-Phenotype (%) [8]: 10%
Population Mitotic Cells (%) [8]: 64%
Population Normal (%) [8]: 98%
Population Pyknosed Nuclei (%) [8]: 14%
Population Tubulin-Different-Phenotype (%) [8]: 60%
Total Cell Count [8]: 121
Population Apoptotic (%) [9]: 56%
Population Healthy Nuclei (%) [9]: 63%
Population Hoechst High Intensity Objects (%) [9]: 1%
Population Mitochondria Different-Phenotype (%) [9]: 2%
Population Mitotic Cells (%) [9]: 43%
Population Normal (%) [9]: 98%
Population Pyknosed Nuclei (%) [9]: 11%
Population Tubulin-Different-Phenotype (%) [9]: 35%
Total Cell Count [9]: 136
Population Apoptotic (%) [10]: 40%
Population Healthy Nuclei (%) [10]: 53%
Population Hoechst High Intensity Objects (%) [10]: 4%
Population Mitochondria Different-Phenotype (%) [10]: 21%
Population Mitotic Cells (%) [10]: 60%
Population Normal (%) [10]: 95%
Population Pyknosed Nuclei (%) [10]: 7%
Population Tubulin-Different-Phenotype (%) [10]: 72%
Total Cell Count [10]: 135
Population Apoptotic (%) [11]: 78%
Population Healthy Nuclei (%) [11]: 56%
Population Hoechst High Intensity Objects (%) [11]: 1%
Population Mitochondria Different-Phenotype (%) [11]: 22%
Population Mitotic Cells (%) [11]: 21%
Population Normal (%) [11]: 98%
Population Pyknosed Nuclei (%) [11]: 11%
Total Cell Count [11]: 120
Population Apoptotic (%) [12]: 54%
Population Healthy Nuclei (%) [12]: 54%
Population Mitochondria Different-Phenotype (%) [12]: 7%
Population Mitotic Cells (%) [12]: 45%
Population Pyknosed Nuclei (%) [12]: 7%
Population Tubulin-Different-Phenotype (%) [12]: 57%
Total Cell Count [12]: 141
